# Screening results: PubChem, several laboratories
# STAT1 activator: STAT1 signaling activation; NIH 3T3 STAT1-luciferase reporter, IFN-gamma, luminescence; 100% = IFN-gamma alone, no compound; activation (% of control), % at 5.5 µM; 2.6% of 200,000 active;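 active means activation above the screen-wide mean activation plus 3 SD, cut at about 130% in these data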;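 further: raw ratio to IFN-gamma control signal so 100% means no change and 0% no light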
# STAT1 blocker: reduces IFN-gamma driven STAT1 reporter signal. NIH 3T3 STAT1-luciferase reporter, luminescence. inhibition, % at 5.5 µM. 0.35% of 200,000 active;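 active means inhibition above a set limit, the mean inhibition across all tested compounds plus 3 SD, cut at about 34% in these data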;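 further: 0% = IFN-gamma with DMSO and 100% = IFN-gamma with 300 µM nifuroxazide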
# APP 5'UTR act: activates APP 5'UTR luciferase reporter | SH-SY5Y APP 5'UTR luciferase reporter, luminescence; zero percent = DMSO vehicle wells | activation, % at 2 µM | 1% of 190,000 active;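 active means activation above a set limit, based on mean plus 3 SD of controls, cut at about 140% in these data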
# NF-kB neuron act: raises NF-kB expression in human neuronal cells; NF-kB reporter expression; hits give high values; fold change at 12.5 µM; 1.6% of 190,000 active; AID 1239; in the data active means fold change above about 3.3
# STAT3 activator: activators of IL-6 induced STAT3 signaling; U3A cells, IL-6 STAT3-luciferase reporter, luminescence; 100% = signal with IL-6 EC80 alone; activation (% of control), % at 5.6 µM; 0.91% of 190,000 active;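 active means activation above the screen-wide mean of compound activation plus 3 SD, cut at about 130% in these data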;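 further: 0% = background luminescence of wells with medium and substrate only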
#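 Material: STAT3-luciferase reporter U3A cells; Probe or stimulus: IL-6 (33 ng/mL); Incubation: compound pre-incubation 1 h before IL-6, then 6 h stimulation at 37 °C; Technique: luminescence from STAT3-driven luciferase reporter; Evaluation: % activation versus median of IL-6-stimulated wells; Controls: IL-6-only high control.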
# STAT3 blocker: STAT3 signaling inhibition | U3A cells, IL-6 STAT3-luciferase reporter, luminescence; host cell line lacks STAT1 | inhibition, % at 5.5 µM | 0.89% of 190,000 active | AID 862;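 active means inhibition above the mean inhibition across all screened compounds plus 3 SD, cut at about 44% in these data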;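 further: 0% = DMSO only wells and 100% = 100 µM nifuroxazide control wells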
# STAT1 activ conf: STAT1 activation, confirmation assay; 97% of 1,200 active; activation (% of control), % at 5.7 µM; shares compounds with STAT1 activator; NIH 3T3 STAT1-luciferase reporter, IFN-gamma potentiation, luminescence; 100% = IFN-gamma EC80 alone, no compound;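 active means activation above a set limit carried over from the earlier primary STAT1 screen, cut at about 140% in these data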;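 further: simple ratio to median IFN-gamma plus DMSO wells so 0% means no light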
# NFkB act STAT1ct: activates NF-kappaB, counter-screen to STAT1 activators; shares compounds with STAT1 activator; activation (% of control), % at 5.7 µM; 43% of 1,200 active; HEK293T NF-kB luciferase reporter, TNF-alpha stimulated, luminescence; 100% = TNF-alpha with vehicle only;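 active means activation above the mean of solvent-only control wells plus 3 SD, set per campaign, cut at about 130% in these data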;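 further: TNF-alpha given at a submaximal dose yielding about 80% of full reporter signal; values are well signal over median control so 100% means no change and 0% no light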
# STAT3 act STAT1c: counter-screen for STAT1 activators: human STAT3 activation; 46% of 1,200 active; shares compounds with STAT1 activator; U3A cells STAT3-luciferase reporter, IL-6, luminescence; cells lack STAT1; 100 = IL-6 alone, no compound effect; activation (% of control), % at 5.7 µM;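 active means activation above the solvent-only control well mean plus 3 SD, set per plate batch, cut at about 110% in these data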;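 further: 0% = no luminescence and 100% = median IL-6 plus DMSO wells; higher means more STAT3 reporter activation so hits are non-selective activators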
# Active calls of the source: *; . = no result given. The list is not random: actives were taken first. Their share in the collection is about 4.9%.
SMILES,STAT1 activator,STAT1 blocker,APP 5'UTR act,NF-kB neuron act,STAT3 activator,STAT3 blocker,STAT1 activ conf,NFkB act STAT1ct,STAT3 act STAT1c
OCCOCCNc1ncnc2c1cnn2-c1ccc(Cl)cc1,157.2*,-63.0,139.9*,4.61*,96.1,9.7,224.7*,133.4*,116.4*
Nc1ccc(Oc2ccc3c(c2)OCO3)cc1,109.7,-10.7,11.2,1.2,104.2,1.0,.,.,.
CN(C)CCSc1nnc(-c2ccccc2)o1,114.8,-14.3,29.3,1.81,113.5,-8.9,.,.,.
CC(C)c1ccc(N=C2NN=C(c3cccs3)CS2)cc1,153.2*,-58.6,169.2*,1.07,102.6,-1.6,194.7*,126.4,111.1*
Cc1cc(C)n(C(=O)CCCn2nc(C)c([N+](=O)[O-])c2C)n1,102.7,-4.1,-20.2,1,91.9,13.2,.,.,.
COc1ccccc1NC(CC(=O)c1ccccc1)C(=O)OCC(=O)c1ccc(Br)cc1 (stereo not drawn),156.2*,-56.4,116.6,0.84,70.3,35.3,182.8*,115.8,99.3
C(=N\N=C\c1ccccc1)/c1ccccc1,158.1*,-64.5,36.4,0.98,102.3,4.1,186.2*,145.1*,103.4
Nc1nn(-c2ccccc2)c(N)c1N=Nc1ccc2c(c1)OCO2,178.4*,-85.0,91.8,7.51*,98.7,2.9,253.3*,135.2*,111.9*
COc1ccc(Cl)c2c1[nH]c1nc(SCc3ccccn3)nnc12,188.8*,-100.4,156.8*,4.18*,119.7,-15.5,175.2*,143.7*,124.2*
Oc1c(C=Nc2cccnc2)sc2ccccc12,97.2,3.0,16.7,0.96,119.2,-17.8,.,.,.
CCC(C)NC(=O)c1cc2cc3ccc(OC)cc3nc2s1 (stereo not drawn),153.4*,-58.5,214.1*,5.02*,78.2,30.2,252.0*,130.4,102.1
c1ccc2c(c1)Cn1nnnc1-2,86.0,16.2,1.4,0.92,103.7,0.0,.,.,.
COc1ccc(NC(=O)c2cccnc2)c([N+](=O)[O-])c1,97.3,1.4,-21.2,1.32,87.8,15.9,.,.,.
N#CCCN1CCN(C2=NC(=O)/C(=C\c3cccs3)S2)CC1,113.5,-15.1,-2.4,1.47,95.0,8.2,.,.,.
O=C(Nc1ccc(N=Nc2ccccc2)cc1)c1ccccc1Cl,180.4*,-88.1,158.1*,2.27,110.2,-13.7,204.4*,153.3*,119.7*
Clc1ccc2nc3c4ccccc4cnn3c2c1,166.0*,-74.8,217.1*,7.98*,120.1,-12.7,237.6*,132.6,162.1*
COc1ccc2cc3c(N)nn(C(=O)Cc4ccc(Cl)cc4)c3nc2c1,98.4,1.8,3.1,1.14,93.8,15.9,.,.,.
Cc1nn(C(=O)c2cccs2)c(N)c1-c1ccccc1,162.4*,-65.5,17.5,3.41*,105.0,-6.0,183.0*,137.5*,106.5
CCn1nc(C)c(CN2CCc3c([nH]c4ccccc34)C2c2ccc(F)c(OC)c2)c1C (stereo not drawn),98.3,-0.4,11.1,1.18,105.5,-0.4,.,.,.
Cc1cn2nc(N)c3ccccc3c2n1,98.9,0.0,0.0,1.09,100.7,5.5,.,.,.
OC1CCCN(c2c3c(nc4cc(-c5cccc(F)c5)nn24)CCCC3)C1 (stereo not drawn),157.8*,-62.2,59.8,1.26,106.1,-5.8,165.9*,129.9,115.9*
c1ccc2c(c1)CCN(c1nc3cc4c(cc3s1)OCO4)C2,180.2*,-87.7,150.8*,11.7*,85.8,21.5,260.8*,136.4*,106.6
C/C(=N\NC(=O)c1nn(C)c(C)c1Br)c1ccc(NC(=O)c2ccccc2F)cc1,156.2*,-62.3,112.5,1.3,79.9,26.4,123.3,118.1,89.1
Cc1nn(-c2nnc(NC3CCCCC3)nn2)c(C)c1Br,163.8*,-72.2,134.2,2.78,122.0,-19.7,184.5*,132.8,121.7*
O=C(CSc1nc2ccccc2o1)Nc1nc2ccccc2s1,107.5,-8.1,19.8,1.06,130.5,-31.2,.,.,.
SMILES,STAT1 activator,STAT1 blocker,APP 5'UTR act,NF-kB neuron act,STAT3 activator,STAT3 blocker,STAT1 activ conf,NFkB act STAT1ct,STAT3 act STAT1c
O=C(CN1CCSCC1)c1c[nH]c2ccccc12,87.1,14.0,2.5,0.98,125.4,-20.7,.,.,.
Cc1cccc(-n2ncc3c(NCc4ccc5c(c4)OCO5)ncnc32)c1,106.3,-6.9,12.2,1.19,99.2,0.6,.,.,.
CC(C)Oc1cccc(C(=O)Nc2ccc(Br)cc2F)c1,162.1*,-69.5,139.2*,6.07*,76.2,30.6,208.7*,118.9,91.0
COc1ccc(N=C2CC(C)(C)CC(=O)/C2=C(/O)c2ccccc2)cc1,102.1,-4.9,7.1,0.97,96.6,6.0,.,.,.
COC(=O)C1CSC(c2ccc(Cl)cc2)N1C(=O)c1ccccc1 (stereo not drawn),91.9,7.2,-2.5,1.21,100.2,10.2,.,.,.
CC(C)=CC(=O)Nc1nc2ccc([N+](=O)[O-])cc2s1,181.1*,-90.5,35.9,2.2,99.7,7.3,180.1*,126.1,106.6
Cc1ccc(-c2cnc(-c3ccncc3)o2)cc1,153.1*,-58.0,67.4,2.4,84.6,20.0,154.3*,120.4,93.9
O=C(N/N=C/c1ccc([N+](=O)[O-])s1)c1ccncc1,96.4,3.9,-14.5,0.63,101.0,-1.8,.,.,.
CC(=O)Nc1ccc(OCc2nnc(-c3ccc(Cl)cc3)o2)cc1,104.2,-3.8,17.4,1.28,91.2,11.4,.,.,.
S=c1[nH]ncn1/N=C/c1ccccn1,98.8,1.3,-0.2,1.2,95.3,11.1,.,.,.
CC(C)Cn1c(=S)[nH]c2cc(Cl)ccc21,95.0,5.4,15.2,0.97,100.9,-1.4,.,.,.
COc1ccc(/C=N/NC(=O)C2(C)NC(C)(C)Cc3ccccc32)cc1 (stereo not drawn),104.2,-4.9,-23.6,1,103.7,1.6,.,.,.
Cn1cc(NC(=O)OCc2ccc(Cl)cc2)c(C(F)(F)F)n1,178.2*,-88.0,6.7,3.55*,114.2,-11.4,165.4*,124.6,110.4
COc1ccc(-n2ncc3c(NCC(C)C)ncnc32)cc1,166.3*,-68.7,195.4*,6.97*,81.7,26.2,259.9*,117.7,97.7
Cc1ccc2cc3c(N)c(C(=O)N4CCOCC4)sc3nc2c1,156.3*,-61.8,178.0*,1.65,87.9,22.6,117.3,103.9,110.7*
CC(=O)Nc1ccc(S(=O)(=O)N(C)CC(=O)OCC(=O)c2cc(C)n(-c3ccc4c(c3)OCO4)c2C)cc1,102.1,-2.4,33.2,1.15,101.6,0.3,.,.,.
